This is a sample that favours compounds with a hit; in the whole collection about 1.2% have one here.
Rtt109 Vps75 – inhibitors of C. albicans Rtt109/Vps75 HAT, primary screen, biochemical, ThioGlo CoA-SH fluorescence, plate reader. Histone acetyltransferase RTT109 (Candida albicans (strain SC5314 / ATCC MYA-2876)), …. purified Rtt109/Vps75, 4 h. inhibition, % at 34.9 µM. 330,000 tested, 0.16% active;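 active means inhibition of at least 50% in every replicate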
CSN inh – inhibitors of CSN-mediated cullin deneddylation, primary screen, biochemical, fluorescence polarization, uHTS; COP9 signalosome complex subunit 5 (Homo sapiens), Q92905; Purified CSN, SCF-Nedd8-OG deneddylation; inhibition, % at 12.5 µM; 360,000 tested, 0.38% active;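 active means pattern-corrected inhibition above about 35%, with an unprinted fluorescence ratio check between 0.5 and 1.5, limit read from the data, passing the limit was not always enough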;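 further: 0% = enzyme with substrate and 100% = substrate without enzyme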
Target sequence (Q92905 whole entry, looked up, one chain of several): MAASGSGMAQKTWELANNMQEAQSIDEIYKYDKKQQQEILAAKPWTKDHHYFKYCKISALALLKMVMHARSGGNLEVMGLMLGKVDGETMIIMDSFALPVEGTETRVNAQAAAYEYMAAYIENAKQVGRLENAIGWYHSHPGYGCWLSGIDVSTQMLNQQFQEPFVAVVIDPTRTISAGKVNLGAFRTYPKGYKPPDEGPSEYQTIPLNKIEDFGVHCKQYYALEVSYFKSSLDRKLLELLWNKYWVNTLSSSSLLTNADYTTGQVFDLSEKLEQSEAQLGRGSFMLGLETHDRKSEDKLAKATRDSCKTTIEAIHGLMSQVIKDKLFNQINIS
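assay system = purified human Csn5 enzyme expressed in HEK293T cells | amount = 0.24 nM enzyme | buffer or medium = Tris/NaCl/DTT buffer, pH 7.5 | reagent = 10 nM SCFSkp2-Nedd8OG | compound = one concentration, 12.5 µM, 0.25% DMSO | times = 90 min reaction at room temperature | signal = FP | read-out basis = % inhibition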
HNF4A DNA FP – change in binding of human HNF4A to DNA, primary screen, biochemical, fluorescence polarization, FITC-DNA | Hepatocyte nuclear factor 4-alpha (Homo sapiens), P41235 | 1 h | activity change, % at 10 µM | 360,000 tested, 0.3% active | AID 1224865, 2016; in the data active means activity change above about 30%, passing the limit was not always enough
TPT1 inhibitor – Candida albicans TPT1 enzyme inhibitors, primary screen, biochemical, fluorescence polarization | 300,000 tested, 0.81% active | recombinant caTPT1, FP RNA substrate dephosphorylation | inhibition, % at 5 µM | tRNA 2'-phosphotransferase TPT1 (Candida albicans SC5314);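 active means inhibition above the mean of all tested compounds plus 3 SD, set per screening campaign, cut at about 24% in these data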;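 further: plate controls were DMSO alone for no effect and ferristatin control at 100 nM for full effect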
caTPT1 confirm – Candida albicans TPT1 inhibitors, confirmation, biochemical, fluorescence polarization, triplicate | inhibition, % at 5 µM | AID 2149, 2009 | shares compounds with TPT1 inhibitor | recombinant caTPT1, RNase T1 coupled | 2,400 tested, 74% active;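 active means inhibition above the primary screen limit, the mean inhibition of all tested compounds plus 3 SD, cut at about 25% in these data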
RNase T1 inh – RNase T1 inhibitors, counter-screen for TPT1 inhibitor project, biochemical, fluorescence polarization; shares compounds with TPT1 inhibitor; RNase T1 cleavage, 1536-well; inhibition, % at 5 µM; 2,400 tested, 83% active; AID 2153, 2009;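 active means inhibition above the solvent-only control well mean plus 3 SD, limit set per screening run, cut at about 23% in these data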;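 further: plate controls were DMSO wells with enzyme for no effect and wells without RNase T1 for full effect; inhibitors block cleavage so intact labeled substrate keeps polarization high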
Target sequence (P00651 whole entry, looked up): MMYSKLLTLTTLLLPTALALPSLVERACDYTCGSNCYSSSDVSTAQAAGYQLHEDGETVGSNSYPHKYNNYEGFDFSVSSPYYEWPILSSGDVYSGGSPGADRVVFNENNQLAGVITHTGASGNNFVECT
The depositor's hits bear a star; i = inactive; · = not tested or not shown.

SMILES | Rtt109 Vps75 | CSN inh | HNF4A DNA FP | TPT1 inhibitor | caTPT1 confirm | RNase T1 inh
COc1ccc(N/C=C/C(=O)c2sc(-c3ccccc3)nc2C)cc1 | 7.6 | 5.1 | 23.0 | 71.1* | 51.6* | 64.7*
O=C(C[C@@H]1C/C=C\CCC(=O)OC[C@H](Cc2ccccc2)NC1=O)N[C@@H](CO)Cc1ccccc1 | -1.1 | -2.1 | 4.0 | · | · | ·
CCOc1ccc2nc(NC3=NC(c4ccc(OC)cc4)CC(=O)N3)nc(C)c2c1 (centres undefined) | 1.0 | 12.8 | 13.7 | 25.6* | 17.9 | 24.7*
O=Cc1ccc(OCc2ccccn2)cc1 | -7.0 | -1.2 | -2.1 | 50.6* | 2.0 | 1.5
COc1ccc(C(=O)Nc2ccc(NC(=O)c3ccco3)cc2)cc1 | 2.0 | -3.1 | 0.5 | -3.4 | · | ·
CC(C)N1C(=O)S/C(=C/c2ccc3c(c2)n(C)c(=O)n3C)C1=O | -38.4 | 1.9 | 3.7 | -4.6 | · | ·
COc1ccc(CC(=O)Nc2cccc(-c3nnc(-c4ccccc4)o3)c2)cc1OC | -11.7 | -1.8 | 10.8 | · | · | ·
Cc1cc(=O)oc2c3c4c(cc12)OCCN4CCC3 | i | -2.8 | 6.1 | 30.0* | 12.8 | 22.0*
CCN(CC)C(=O)C1=C(C)N(Cc2ccccc2)C(=O)C(CC(=O)NCCc2ccccn2)C1 (centres undefined) | · | 0.1 | 1.5 | · | · | ·
CC(C)c1cc(=O)oc2c3c4c(cc12)CCCN4CCC3 | 12.3 | 2.1 | 12.6 | 28.8* | 32.0* | 41.3*
O=C(C[C@H]1C(=O)N(Cc2ccccc2)C[C@@H]1c1ccc(Br)cc1)Nc1ccc(Br)cc1 | · | 4.5 | -2.2 | · | · | ·
CN(C)CCCN(C(=O)c1ccc(Br)s1)c1nc2cc3c(cc2s1)OCCO3 | 18.7 | 5.2 | 0.6 | 30.9* | 28.3* | 30.5*
CCn1c(CNC(=O)COc2ccc(C(C)C)cc2)nnc1SCC(=O)Nc1ccc(F)cc1 | -3.0 | -6.2 | -0.1 | 2.1 | · | ·
O=C1NC(=S)SC1=Cc1ccccc1Br | -5.3 | 4.6 | -0.3 | · | · | ·
O=C(CCCCl)Oc1ccc2cc(-c3ccc4ccccc4n3)c(=O)oc2c1 | -19.6 | 9.9 | 17.8 | 49.4* | 35.3* | 42.2*
Nc1cccc2nsnc12 | 2.8 | 4.9 | -0.7 | 1.2 | · | ·
CCCc1cc(=O)[nH]c(SCC(=O)Nc2ccc([N+](=O)[O-])cc2C#N)n1 | 4.5 | 4.0 | 2.0 | -0.7 | · | ·
CC(NC(=O)COC(=O)C1CC2CCCC(C1)C2=O)c1ccccc1 (centres undefined) | -0.9 | -1.0 | -5.1 | · | · | ·
CCN(CC)CCN(C(=O)c1ccc(Br)s1)c1nc2cc3c(cc2s1)OCCO3 | 1.6 | -0.6 | 5.2 | -6.1 | · | ·
Cc1cc(NC(=O)CSc2nc3cc(Cl)ccc3s2)no1 | -3.8 | 1.8 | 1.7 | -2.3 | · | ·
Cc1ccc(CNC(=O)C2CC(=O)N(c3ccc(OCC(=O)N4CCCC4)cc3)C2)cc1 (centres undefined) | -10.3 | 1.8 | 2.1 | 31.2* | 4.8 | 10.3
CC(=O)NC/C(C)=N\Nc1ccc([N+](=O)[O-])cc1 | -2.1 | 12.7 | 10.1 | 32.1* | 42.9* | 54.7*
Nc1cc(OCc2ccccc2)ccc1OCc1ccccc1 | -2.6 | -1.9 | -0.2 | · | · | ·
CN(C)c1ccc(/C=C2\SC(=S)N(Nc3ncc(C(F)(F)F)cc3Cl)C2=O)cc1 | -7.5 | -68.4 | 165.7 | 123.0* | 141.1* | 129.5*
CC(Sc1nnc2n1CCCCC2)C(=O)Nc1cccc(S(=O)(=O)N2CCOCC2)c1 (centres undefined) | 44.6 | 4.5 | -3.4 | · | · | ·
